Reference: ChEMBL document CHEMBL3861953 (J Med Chem, 2016)
Converted amounts (≈) assume the structure as drawn. The source made the active and inactive calls. The rule behind the calls is not given here.

Columns and labels:
Klebsiella pneumoniae = assay: Toxicity against Klebsiella pneumoniae at 10 uM
[1] = Inhibition of recombinant Mycobacterium tuberculosis InhA expressed in Escherichia coli Rosetta (DE3) pLysS using 2-trans-decenoyl-N-acetylcyste-amine as substrate in presence of NADH by spectrophotometric method
In short: (§1)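 His-tagged InhA purified by Ni-chelate then gel filtration. Assay at 25 °C in 30 mM PIPES, 150 mM NaCl, 1 mM EDTA, pH 6.8 with 200 µM trans-2-decenoyl-N-acetylcysteamine, 100 µM NADH, 1 µg enzyme. Initial rate of A340 decrease over 120 s. DMSO 0.1%; triplicates; triclosan positive control.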

[2] = Toxicity against Dictyostelium discoideum at 10 uM
[3] = system: Mycobacterium tuberculosis; assay: Inhibition of recombinant Mycobacterium tuberculosis InhA expressed in Escherichia coli Rosetta (DE3) pLysS at 30 uM using 2-trans-decenoyl-N-acetylcyste-amine as substrate measured for 120 sec in presence of NADH by spectrophotometric method; in short: as §1
Mycobacterium marinum [4] = assay: Antivirulence activity against Mycobacterium marinum assessed as Dictyostelium discoideum phagocytic plaque formation at 10 uM preincubated for 2 to 3 hrs followed by Dictyostelium discoideum addition measured after 5 to 9 days in presence of Klebsiella pneumoniae relative to control; type: functional
In short: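 Mixed lawn of mid-log Mm pellet resuspended in equal volume of overnight non-virulent Kp culture diluted 10-5; 50 µl spread on SM agar containing compound (10 µM), dried 2-3 h, then 103 Dictyostelium cells added. Incubated 5-9 days at 25 °C; phagocytic plaque diameter scored 0-4 versus DMSO control.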

Mycobacterium marinum [5] = assay: Antimycobacterial activity against LuxABCDE expressing Mycobacterium marinum measured after 48 hrs by luminescence based serial dilution assay; type: functional
In short: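 LuxABCDE-expressing M. marinum was grown shaking at 32°C in 7H9 with OADC to OD600 0.8-1. 10^5 bacteria per well were exposed to compounds (submicromolar to submillimolar) in 7H9 with 0.5% v/v DMSO at 32°C. Luminescence was followed for 48 h, with amikacin 10 µM as control. MIC was the lowest concentration giving significant signal reduction versus DMSO control at 48 h.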

Enterococcus faecalis = assay: Antimicrobial activity against Enterococcus faecalis ATCC 29212 assessed as inhibition of bacterial growth measured after 24 hrs using p-iodonitrotetrazolium violet by broth dilution method; type: functional; conditions: ATCC 29212, 24 h
In short: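 E. faecalis ATCC 29212 in Mueller-Hinton broth. Compounds were taken up at 2 mg/ml in DMSO (stock) and doubling dilutions were made in MHB. Inoculum was 1-5 × 10^5 final, incubated 37°C for 24 h, with sterility, growth and DMSO solvent controls. Growth was read by reduction of INT (2 mg/ml solution, several hours) to formazan. MIC was the lowest concentration with no red-purple colour or visible turbidity.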

[6] = Mycobacterium marinum, 48 h, read-out: MIC

Compound	Activity (Klebsiella pneumoniae)	IC50 [1]	Activity [2]	inhibition [3]	Activity (Mycobacterium marinum [4])	MIC (Mycobacterium marinum [5]; [6])	MIC (Mycobacterium marinum [5])	MIC (Enterococcus faecalis)
O=C(O)[C@H](Cc1c[nH]c2ccccc12)N1C(=O)/C(=C/c2ccc(N(CCCl)CCCl)cc2)SC1=S	Non-Toxic	12.2 µM	Non-Toxic	Active	Active	1.82 µM (≈ 0.998 µg/mL)	–	–
CCCc1ccc(/C=C2\SC(=S)N([C@H](Cc3c[nH]c4ccccc34)C(=O)O)C2=O)cc1	Non-Toxic	13 µM	Non-Toxic	Active	Active	55.5 µM (≈ 25 µg/mL)	–	–
CN(C)c1ccc(/C=C2\SC(=S)N([C@@H](Cc3c[nH]c4ccccc34)C(=O)O)C2=O)cc1 (stereo in doubt; 24) [listing 1 of 2 here]	–	–	–	Active	Active	–	–	–
CN(C)c1ccc(/C=C2\SC(=S)N([C@@H](Cc3c[nH]c4ccccc34)C(=O)O)C2=O)cc1 (stereo in doubt; 12) [listing 1 of 2 here]	–	–	–	Active	–	–	–	–
Oc1cc(Cl)ccc1Oc1ccc(Cl)cc1Cl [TRICLOSAN]	–	6.1 µM	–	–	–	8.63 µM (≈ 2.5 µg/mL)	–	–
CN(C)c1ccc(/C=C2\SC(=S)N([C@@H](Cc3c[nH]c4ccccc34)C(=O)O)C2=O)cc1 (stereo in doubt; 24) [listing 2 of 2 here]	Non-Toxic	14.7 µM	Non-Toxic	–	–	–	2.08 µM (≈ 0.939 µg/mL)	–
O=C(O)[C@@H](Cc1c[nH]c2ccccc12)N1C(=O)/C(=C/c2ccc(N(CCCl)CCCl)cc2)SC1=S	Non-Toxic	15.2 µM	Non-Toxic	Active	Active	18.3 µM (≈ 10 µg/mL)	–	–
CC(C)C[C@H](C(=O)O)N1C(=O)/C(=C/c2ccc(N(C)C)c3ccccc23)SC1=S	–	–	–	Active	–	–	–	–
O=C(O)[C@H](Cc1c[nH]c2ccccc12)N1C(=O)/C(=C/c2c3ccccc3c(Cl)c3ccccc23)SC1=S	Non-Toxic	2.9 µM	Non-Toxic	Active	Active	184 µM (≈ 100 µg/mL)	–	0.57 µM (≈ 0.31 µg/mL)
O=C(O)[C@H](Cc1c[nH]c2ccccc12)N1C(=O)/C(=C/c2ccc(Cl)cc2Cl)SC1=S	Non-Toxic	9.5 µM	Non-Toxic	Active	Active	21 µM (≈ 10 µg/mL)	–	–
CC(C)C[C@@H](C(=O)O)N1C(=O)/C(=C/c2ccc(N(C)C)c3ccccc23)SC1=S	–	–	–	Active	–	–	–	–
Cc1ccc(/C=C2\SC(=S)N([C@@H](Cc3c[nH]c4ccccc34)C(=O)O)C2=O)c2ccccc12	Non-Toxic	8.7 µM	Non-Toxic	Active	Active	0.21 µM (≈ 0.0992 µg/mL)	–	2.6 µM (≈ 1.23 µg/mL)
CN(C)c1ccc(/C=C2\SC(=S)N([C@@H](Cc3c[nH]c4ccccc34)C(=O)O)C2=O)c2ccccc12	Non-Toxic	19.1 µM	Non-Toxic	Active	Active	1.99 µM (≈ 0.998 µg/mL)	–	–
CCCc1ccc(/C=C2\SC(=S)N([C@@H](Cc3c[nH]c4ccccc34)C(=O)O)C2=O)cc1	Non-Toxic	13 µM	Non-Toxic	Active	Active	22.2 µM (≈ 10 µg/mL)	–	–
CN(C)c1ccc(/C=C2\SC(=S)N([C@@H](Cc3c[nH]c4ccccc34)C(=O)O)C2=O)cc1 (stereo in doubt; 12) [listing 2 of 2 here]	–	28.6 µM	–	–	–	–	22.17 µM (≈ 10 µg/mL)	–
CCCCC(C(=O)O)N1C(=O)/C(=C/c2ccc(N(C)C)c3ccccc23)SC1=S (racemic)	–	24.4 µM	–	Active	–	2.33 µM (≈ 0.999 µg/mL)	–	–
CC(C)CC(N1C(=O)/C(=C/c2ccc(N(C)C)c3ccccc23)SC1=S)P(=O)(O)O (configuration not stated)	Non-Toxic	19.1 µM	Non-Toxic	Active	Active	21.6 µM (≈ 10 µg/mL)	–	–
O=C(O)[C@H](Cc1c[nH]c2ccccc12)N1C(=O)/C(=C/c2ccc(Cl)cc2)SC1=S	Non-Toxic	19.7 µM	Non-Toxic	Active	Active	21.1 µM (≈ 9.32 µg/mL)	–	–
NCC[C@H](O)C(=O)N[C@@H]1C[C@H](N)[C@@H](O[C@H]2O[C@H](CN)[C@@H](O)[C@H](O)[C@H]2O)[C@H](O)[C@H]1O[C@H]1O[C@H](CO)[C@@H](O)[C@H](N)[C@H]1O [AMIKACIN]	–	–	–	–	–	1.7 µM (≈ 0.996 µg/mL)	–	–
CCN(CC)c1ccc(/C=C2\SC(=S)N([C@@H](CC(C)C)C(=O)O)C2=O)cc1	Non-Toxic	22.4 µM	Non-Toxic	Active	Active	2.46 µM (≈ 1 µg/mL)	–	–
Cc1ccc(/C=C2\SC(=S)N([C@H](Cc3c[nH]c4ccccc34)C(=O)O)C2=O)c2ccccc12	Non-Toxic	11 µM	Non-Toxic	Active	Active	2.11 µM (≈ 0.997 µg/mL)	–	5.2 µM (≈ 2.46 µg/mL)
